# The source made the active and inactive calls. No cut-off for these calls is given here.
# What was measured:
# Phospholipase A2 [1] = target: T1, Phospholipase A2 (Homo sapiens, UniProt P04054); assay: Binding affinity to human pancreatic recombinant 1B PLA2 expressed in Escherichia coli by resonance energy transfer assay in presence of trimethyl-ammonium-diphenylhexatriene
# Outline: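 Aqueous-phase binding measured as bile-salt quenching of the resonance energy transfer signal from the hPLA2–trimethyl-ammonium-diphenylhexatriene complex. Kd was derived from the quenching.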
# Target sequence in this assay (P04054 whole entry): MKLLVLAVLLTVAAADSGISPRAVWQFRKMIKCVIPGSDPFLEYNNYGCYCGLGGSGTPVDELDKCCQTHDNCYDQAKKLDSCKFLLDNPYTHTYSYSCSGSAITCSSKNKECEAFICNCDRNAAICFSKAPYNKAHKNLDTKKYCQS
# Sus scrofa = species on record: Sus scrofa; assay: Binding affinity to pig PLA2 at 100 uM by saturation transfer difference NMR spectroscopy
# Outline: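 STD NMR at 15 °C in 20 mM bicarbonate in D2O, pH 7.5, with 100 µM ligand and 7 µM pig pancreatic PLA2. Difference of on- and off-resonance irradiation by phase cycling, coadded from 6144 scans.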
# Phospholipase A2 [2] = target: T1, Phospholipase A2; assay: Binding affinity to human pancreatic recombinant 1B PLA2 expressed in Escherichia coli at 100 uM by saturation transfer difference NMR spectroscopy
# Target sequence in this assay (P04054 23-148 limits assumed): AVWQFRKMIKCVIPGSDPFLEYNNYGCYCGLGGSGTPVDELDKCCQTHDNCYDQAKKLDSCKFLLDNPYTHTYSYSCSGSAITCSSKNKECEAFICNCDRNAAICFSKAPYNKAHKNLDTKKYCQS
# Phospholipase A2 [3] = target: T1, Phospholipase A2; assay: Reduction in human pancreatic recombinant 1B PLA2 activity expressed in Escherichia coli assessed as hydrolysis of cholate-activated 1,2-dimyristoyl-sn-3-glycerophosphocholine vesicles
# Target sequence in this assay (P04054 23-148 limits assumed): as above
# Phospholipase A2 [4] = target: T1, Phospholipase A2; assay: Increase in human pancreatic recombinant 1B PLA2 activity expressed in Escherichia coli assessed as hydrolysis rate of 1,2-dimyristoyl-sn-3-glycerophosphocholine vesicles in absence of cholate
# Outline: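 pH-stat titration of hydrolysis of sonicated 1 mM DMPC vesicles, started with 2 to 10 pM hPLA2, titrated with 1 mM 2-aminopropanediol base. Buffer was 5 mM CaCl2, 1 mM NaCl, 0.1 mM EDTA, pH 8.0, 24 ± 0.1 °C, under nitrogen. Test compound was present at 0.03 or 0.007 MF.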
# Target sequence in this assay (P04054 23-148 limits assumed): as above
# Phospholipase A2 [5] = target: T1, Phospholipase A2; assay: Apparent inhibition of human pancreatic recombinant 1B PLA2 expressed in Escherichia coli assessed as hydrolysis rate of 1,2-dimyristoyl-sn-3-glycerophosphocholine vesicles in presence of cholate
# Target sequence in this assay (P04054 23-148 limits assumed): as above
# Phospholipase A2 [6] = target: T1, Phospholipase A2
# Target sequence in this assay (P04054 23-148 limits assumed): as above
Compound,Kd (Phospholipase A2 [1]) [µM],Activity (Sus scrofa),Activity (Phospholipase A2 [2]),Activity (Phospholipase A2 [3]),Activity (Phospholipase A2 [4]),Ki(app) (mole fraction) (Phospholipase A2 [5]),Ki(app) (mole fraction) (Phospholipase A2 [6])
C[C@H](CCC(=O)O)[C@H]1CC[C@H]2[C@@H]3[C@H](O)C[C@@H]4C[C@H](O)CC[C@]4(C)[C@H]3C[C@H](O)[C@]12C [CHOLIC ACID],> 150,Active,Active,,,,
C[C@H](CCC(=O)NCCS(=O)(=O)O)[C@H]1CC[C@H]2[C@@H]3CC[C@@H]4C[C@H](O)CC[C@]4(C)[C@H]3C[C@H](O)[C@]12C,,,Active,,,,
CC1=C\C/C=C(\C)CC/C=C(\C)CC[C@](O)(C(C)C)/C=C\1,,,,Dose-dependent effect,inactive,0.00325,
C[C@H](CCC(=O)NCCS(=O)(=O)O)[C@H]1CC[C@H]2[C@@H]3[C@@H](O)C[C@@H]4C[C@H](O)CC[C@]4(C)[C@H]3CC[C@]12C [TAURURSODIOL],10,,,Dose-dependent effect,,0.000306,0.005
C[C@H](CCC(=O)O)[C@H]1CC[C@H]2[C@@H]3[C@H](O)C[C@@H]4C[C@H](O)CC[C@]4(C)[C@H]3CC[C@]12C,,Active,Active,,,,
